The structures appear in SMILES notation.

The nature of this data set: Toxicity liver stage against HepG2, at 10uM. Type of data set: cell-based. Set-up: test concentration 10 uM, cell line HepG2-A16-CD81EGFP. The note with it: human, HepG2-A16-CD81EGFP cells; read-out: INHIBITION
The essentials:
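Uninfected HepG2-A16-CD81EGFP cells, 3 × 10^3 per well, 1536-well, plated on prespotted compound at 10 μM final, parasite-free screening media added to match infected plates; puromycin 10 μM positive, DMSO 0.5% negative; run in parallel with 48 h PbLuc assay at 37 °C, 5% CO2; viability by CellTiter-Glo luminescence, normalized to controls.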
Turning to `CC(=O)N1CCN(C(=O)C[C@@H]2C[C@@H](C(C)C)[C@H](CC#N)C=C2C)CC1`, the cytotoxicity at 10 µM is -1.01%.

On to `O=C(NC[C@H]1O[C@H](Cc2cc(-c3ccccn3)on2)CC[C@@H]1O)C1CC1`, for which the cytotoxicity at 10 µM is -2.69%.

`Cc1ccc(-c2noc([C@@H]3C[C@H](NC(=O)CC(C)(C)C)CN3C)n2)cc1`: the cytotoxicity at 10 µM was 7.35%.

With `CC[C@@H](C)[C@H](NC(=O)NC1CCS(=O)(=O)C1)C(=O)NCc1ccncc1` (stereo partly specified), the cytotoxicity at 10 µM was -2.56%.

As for `Cn1nnnc1SCC(=O)N1CCN(C(=O)C2CC2c2cccs2)CC1` (stereo unspecified), the cytotoxicity at 10 µM is 8.58%.

As for `Cc1ccsc1C(=O)N1CC2CC1(C(=O)NCc1ccco1)C2`, the cytotoxicity at 10 µM was -6.43%.

As to `CC1c2ncc(COCC3CCOCC3)n2CCN1S(C)(=O)=O` (stereo unspecified), the cytotoxicity at 10 µM worked out at 3.11%.

Consider `O=C(c1cccnc1)N1CCc2onc(CN3CCCC3)c2C1`, for which the cytotoxicity at 10 µM amounted to 4.86%.

Take `COCC1CN(C(=O)c2ccnnc2)Cc2ncnn2C1` (stereo unspecified): the cytotoxicity at 10 µM is -4.24%.

As for `CC(C)NC(=O)C1CN(C(=O)c2cccs2)CC12CCOCC2` (stereo unspecified), the cytotoxicity at 10 µM was -3.59%.

Turning to `COc1ncccc1C(=O)N1CC[C@H]2C[C@@H](c3ccncn3)O[C@@H]2C1`, the cytotoxicity at 10 µM was -2.24%.

For `Cc1nc(N2CCCC2)nc2c1CCN(C(=O)C1CCCCC1)CC2`, the cytotoxicity at 10 µM was found to be 3.16%.

Turning to `CC(C)Oc1ccccc1C1CC(=O)Nc2nc(N3CCOCC3)sc21` (stereo unspecified), the cytotoxicity at 10 µM was determined as 14.3%.

In the case of `O=C(CCc1ccccc1F)NC1CCCN(c2ccccn2)C1` (stereo unspecified), the cytotoxicity at 10 µM was 2.21%.

For the compound `CC(C)NC(=O)Nc1ncc(-c2cccnc2)s1`, the cytotoxicity at 10 µM amounted to 7.05%.

As to `COCC(=O)N1CC(c2n[nH]cc2C)C1`, the cytotoxicity at 10 µM was -2.76%.

For the compound `O=C(NCC1(O)COCCN(Cc2ccc(O)cc2)C1)c1cnccn1` (stereo unspecified), the cytotoxicity at 10 µM is -12.8%.

In the case of `CCC(Nc1ncccn1)c1ccc(OC)cc1` (stereo unspecified), the cytotoxicity at 10 µM is -12.6%.

As for `COc1ccc(C2(c3nc(-c4cccnc4)no3)CCOCC2)cc1`, the cytotoxicity at 10 µM is 13.9%.

Take `Cc1c(C[S+](C)[O-])cccc1NC(=O)c1cc(Cl)ccn1` (stereo unspecified): the cytotoxicity at 10 µM was determined as 9.41%.

As to `COc1ncccc1NC(=O)c1[nH]nc(C(C)C)c1Br`, the cytotoxicity at 10 µM is 17.1%.

Regarding `Cn1ccnc1C(O)(CCNCc1ccc(Cl)o1)C(F)(F)F` (stereo unspecified), the cytotoxicity at 10 µM stood at 4.91%.

Regarding `CCC(C)(O)CNc1ccc(S(=O)(=O)C(F)F)cc1` (stereo unspecified), the cytotoxicity at 10 µM amounted to 12.2%.

Turning to `CC(C)(C)c1noc(CCC(=O)N(CC2CCOC2)C2CC2)n1` (stereo unspecified), the cytotoxicity at 10 µM amounted to 2.66%.

Consider `CC(C)c1nnc2n1CCN(Cc1ccc3c(c1)OCCO3)C2`, for which the cytotoxicity at 10 µM was -0.234%.

As for `COC(=O)c1ccc(NC(=O)NC2CCc3[nH]ncc3C2)cc1` (stereo unspecified), the cytotoxicity at 10 µM is -11.2%.

For `COc1nc(N2CCC(CC(N)=O)CC2)ncc1Br`, the cytotoxicity at 10 µM was found to be 2.99%.

On to `CCOC(=O)C1(O)CCN(C(=O)Nc2cccc(CC)c2)CC1`, for which the cytotoxicity at 10 µM was -140%.

Take `NC(=O)CC1CCN(c2ncnc3cccc(F)c23)CC1`: the cytotoxicity at 10 µM amounted to 3.39%.

`CC(=O)Nc1ccc(CNC(C)c2c(C)nn(C)c2C)cc1` (stereo unspecified): the cytotoxicity at 10 µM is 13%.

As for `COC(=O)C(C)(C)NC(=O)c1cc2sc(N(C)C)nc2s1`, the cytotoxicity at 10 µM was -20.5%.

For `CC(=O)N1CCN(c2nc3c(cnn3C(C)(C)C)c(=O)[nH]2)CC1`, the cytotoxicity at 10 µM is -17.9%.

Turning to `COc1ccc(CNC(Cn2cncn2)c2ccccc2)cc1O` (stereo unspecified), the cytotoxicity at 10 µM was -6.74%.

Turning to `COC(=O)CNc1cc(C(=O)NCC(F)(F)F)cc(F)c1C`, the cytotoxicity at 10 µM came out at 6.05%.

Consider `O=C(NCc1ccccc1CN1CCCCCC1)Nc1nncs1`, for which the cytotoxicity at 10 µM was determined as 4.22%.

For `Cc1ncsc1CNc1ccn(Cc2ccccc2)n1`, the cytotoxicity at 10 µM worked out at 9.58%.

With `CC1CCCCN1C(=O)Cn1cc(I)cn1` (stereo unspecified), the cytotoxicity at 10 µM came out at 0.687%.

As to `CC(C)c1noc(CNC2CCCN(Cc3noc(C4CC4)n3)C2)n1` (stereo unspecified), the cytotoxicity at 10 µM is -3.19%.

In the case of `CCc1nnc2n1CCN(Cc1csc(-c3ccccc3F)n1)C2`, the cytotoxicity at 10 µM was -4.49%.

As to `Cn1cc(-c2csc(N3CCSCC3)n2)cn1`, the cytotoxicity at 10 µM is -1.31%.

For the compound `Cc1cc(CN2CCc3cncnc3C2)on1`, the cytotoxicity at 10 µM came to 4.13%.

In the case of `CN(C)C(CNC(=O)c1cccc(C(N)=O)c1)c1ccccc1Cl` (stereo unspecified), the cytotoxicity at 10 µM was -4.83%.

For the compound `OCC1CCCN1c1cc(NCc2ccccn2)ncn1` (stereo unspecified), the cytotoxicity at 10 µM was -8.01%.

For the compound `Cc1cnn(CC2CCCN2C(=O)Cn2nc(C)c(Cl)c2C)c1` (stereo unspecified), the cytotoxicity at 10 µM was -11.3%.

In the case of `Cc1ccnc(N2CCC(NCCOc3ccccc3)CC2)n1`, the cytotoxicity at 10 µM was -1.21%.

As to `Cc1ccc(C(C)(O)CNC(=O)c2sccc2OC(F)F)o1` (stereo unspecified), the cytotoxicity at 10 µM was -1.34%.

For the compound `Cc1cnc(CN(Cc2ccc(C#N)cc2F)C2CCN(C)C2)o1` (stereo unspecified), the cytotoxicity at 10 µM is 0.172%.

For `O=C(NCC1CCS(=O)(=O)C1)Nc1ccccn1` (stereo unspecified), the cytotoxicity at 10 µM amounted to 1.54%.

As to `CC1CN(c2ccc(CNC(=O)NCCO)cn2)CCO1` (stereo unspecified), the cytotoxicity at 10 µM came out at 6.15%.

Regarding `CC(C(=O)NCC1(c2cccc(Br)c2)CCC1)S(C)(=O)=O` (stereo unspecified), the cytotoxicity at 10 µM was determined as 6.88%.

With `Cn1cccc1C1CCCN1Cc1noc(C(C)(C)C)n1` (stereo unspecified), the cytotoxicity at 10 µM is -4.4%.

Take `O=C(CN1CCc2sccc2C1)Nc1nccs1`: the cytotoxicity at 10 µM was determined as 5.31%.

For `O=S(=O)(CC1CCCCC1)NCc1ccnc(O)c1`, the cytotoxicity at 10 µM was 6.54%.

Regarding `O=C(CCn1ccccc1=O)Nc1ccc(I)cc1`, the cytotoxicity at 10 µM is 7.27%.

As to `O=C1CN(CCCNC(=O)Nc2cccc(Cl)c2F)CCN1`, the cytotoxicity at 10 µM is 15.2%.

Take `COc1ccc(N2CCN(Cc3nc(CSC)no3)CC2=O)cc1`: the cytotoxicity at 10 µM was found to be 1.44%.

With `CCCc1cc(NCCN2CCNC2=O)n2nccc2n1`, the cytotoxicity at 10 µM is -6.42%.

For the compound `Cn1ccnc1-c1nc2cc(S(=O)(=O)N3CCCC3)ccc2n1C`, the cytotoxicity at 10 µM came out at 5.05%.

With `Cn1cc(Cl)c(C(=O)N2CCC(N3CCc4ccccc4C3)CC2)n1`, the cytotoxicity at 10 µM is -2.27%.

`CCc1noc(CN(CC)Cc2cc3cc(C)ccc3[nH]c2=O)n1`: the cytotoxicity at 10 µM was 2.7%.

Take `Cc1cc(C(=O)N2CCC(c3nnc(Cn4ccnc4)n3C)CC2)cs1`: the cytotoxicity at 10 µM is -114%.

`CC(=O)CCC(=O)N1CCC2(CC1)N=C(CCC(C)C)NC2=O`: the cytotoxicity at 10 µM is -7.14%.

As to `Cc1ccc2c(c1)SCC(=O)N2CC(=O)N1CCCC1c1cc(C)no1` (stereo unspecified), the cytotoxicity at 10 µM was 8.32%.

As to `Cn1cnnc1CN1CCC2(CCC(=O)N(Cc3ccccn3)C2)CC1`, the cytotoxicity at 10 µM came out at 7.82%.

Consider `CC(C)CN1CCN(S(=O)(=O)c2cn(C)cn2)[C@H]2CS(=O)(=O)C[C@H]21`, for which the cytotoxicity at 10 µM was -4.07%.

For `COCCCN1CCC(c2nc3c([nH]2)CC(C)(C)CNC3=O)C1` (stereo unspecified), the cytotoxicity at 10 µM turned out to be 0.0531%.

Regarding `CCN1CCN(S(=O)(=O)N2CCc3ccccc3C2)[C@H]2CS(=O)(=O)C[C@H]21`, the cytotoxicity at 10 µM was -4%.

With `CCCc1cnc(C)nc1N1CCC(F)(F)CC1`, the cytotoxicity at 10 µM is 7.46%.

On to `CCc1ccccc1OCCCN(C)C(=O)C1CCCN1C(N)=O` (stereo unspecified), for which the cytotoxicity at 10 µM was determined as 0.369%.

Turning to `O=C(CCN1CCOCC1)N1CCC(Cc2ccc(CO)cc2)C1` (stereo unspecified), the cytotoxicity at 10 µM is -9.47%.

As to `CCCc1nc(C)cc(N2CCC3(CCC(=O)N(CC(N)=O)C3)CC2)n1`, the cytotoxicity at 10 µM was -8.38%.

As to `CCN1CCN(CC(=O)N2CCOC(Cc3ccc(OC)cc3)C2)CC1` (stereo unspecified), the cytotoxicity at 10 µM was -2.77%.

In the case of `CCc1cc(CN(C)C(=O)c2cnon2)on1`, the cytotoxicity at 10 µM turned out to be 9.83%.

For `Cc1c(Cl)c(C(=O)N2CC[C@H](N3CCOCC3)[C@H](CCCO)C2)nn1C`, the cytotoxicity at 10 µM is -148%.

On to `COc1ccccc1OCCNC(=O)CN1CCc2cncnc2C1`, for which the cytotoxicity at 10 µM was -15.6%.

Take `CN(CCCc1cc(-c2ccccc2)no1)S(C)(=O)=O`: the cytotoxicity at 10 µM is -14.4%.

`c1ccc2oc(CCCN3CCCCC3Cn3cncn3)nc2c1` (stereo unspecified): the cytotoxicity at 10 µM is -10.2%.

For the compound `CCCc1cc(C(=O)NCCN2CCCS2(=O)=O)[nH]n1`, the cytotoxicity at 10 µM is -7.13%.

As for `COc1ccc(NC(=O)NC(C)Cc2ccco2)cn1` (stereo unspecified), the cytotoxicity at 10 µM was -3.54%.

As for `Cc1ccc(N(C)S(=O)(=O)c2cc(C(=O)O)cs2)c(C)c1`, the cytotoxicity at 10 µM is 1.82%.

Regarding `CC(Cn1cccn1)NC(=O)N1CCN(Cc2ccco2)CC1` (stereo unspecified), the cytotoxicity at 10 µM is -20.6%.

As for `CC(C)Cc1cc(C(=O)NCCn2nc3ccccn3c2=O)[nH]n1`, the cytotoxicity at 10 µM is -16.3%.

Take `O=C(N1CCCC1)N1CCc2c(CNc3ncccn3)cncc2C1`: the cytotoxicity at 10 µM is 3.97%.

In the case of `c1snnc1CN1C[C@H]2CCC[C@@H](CN3CCOCC3)[C@H]2C1`, the cytotoxicity at 10 µM was -116%.

For `CN(C)[C@@H]1CCN(c2ncc(F)cn2)[C@H]1Cc1ccncc1`, the cytotoxicity at 10 µM was -1.96%.

As to `CC(C)CN1C[C@@H]2C(=O)N(C)C3(CCN(C(=O)C(C)C)CC3)[C@@H]2C1`, the cytotoxicity at 10 µM was found to be 6.88%.

For the compound `O=C(c1cscn1)N1CC[C@@H]2[C@@H]1CCN2CC1CCOCC1`, the cytotoxicity at 10 µM is 5.3%.

For `O=C(Nc1ccccc1)C1CN(CC2CCOCC2)CC12CCOCC2` (stereo unspecified), the cytotoxicity at 10 µM was found to be 1.65%.

On to `COCC1CN(Cc2sccc2C)Cc2nnn(CC3CC3)c21` (stereo unspecified), for which the cytotoxicity at 10 µM is 4.35%.

Turning to `CC(C)N1CCC2(C=C(C(=O)N(C)C)c3ccccc32)CC1`, the cytotoxicity at 10 µM was 1.24%.

With `CC(=O)N1C(CN2CCCC2)C[C@@H]2CN(C(=O)c3ccoc3)CC[C@@H]21` (stereo partly specified), the cytotoxicity at 10 µM is -0.655%.

As for `COC1COC2(CCN(Cc3ccccc3Cl)CC2)C1` (stereo unspecified), the cytotoxicity at 10 µM was -14.1%.

For the compound `Cn1nc(Cn2cccn2)c2c1CN(Cc1ccsc1)C2`, the cytotoxicity at 10 µM was -148%.

In the case of `CN(C)CC1CN(C(=O)CCc2ccccc2)Cc2nccn2C1` (stereo unspecified), the cytotoxicity at 10 µM was -121%.

In the case of `CC(C)CNC(=O)[C@H]1C[C@H]2CN(C(=O)NCC3CCCCC3)C[C@@H]1O2`, the cytotoxicity at 10 µM is -4.81%.

Consider `CN1C(=O)[C@@H]2CC[C@H]1CN(C(=O)Nc1cccc3ccccc13)C2`, for which the cytotoxicity at 10 µM was -2.69%.

Source of the values: ChEMBL document CHEMBL4513216, “Probing the Open Global Health Chemical Diversity Library for Multistage-Active Starting Points for Next-Generation Antimalarials” (ACS Infect Dis, 2020).
